Data on twelve compounds can be found in ChEMBL document CHEMBL1123814, “Synthesis and beta-lactamase inhibitory properties of 2 beta-[(1,2,3-triazol-1-yl)methyl]-2 alpha-methylpenam-3 alpha-carboxylic acid 1,1-dioxide and related triazolyl derivatives” (J Med Chem, 1987).

For assay [1], the system named is Escherichia coli. Description: Growth inhibition against Beta lactamase producing bacteria, Escherichia coli (TH-397) was determined for the compound in the combination with Ampicillin. Type of assay: functional. The method in brief:
(§1)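 Bacteria (β-lactamase producers) were grown in Mueller Hinton broth and diluted to 10⁷ cfu/mL. They were inoculated into the same medium containing ampicillin plus triazole and incubated at 37 °C for 20 h. The MIC was the lowest concentration leaving the medium free of turbidity.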

Assay [2] has as its system Staphylococcus aureus. The assay can be described thus: Growth inhibition against Beta lactamase producing bacteria, Staphylococcus aureus (ATCC90124) was determined for the compound in the combination with Ampicillin. In kind it is functional. The method in brief: as §1
Assay [3] has as its system Proteus vulgaris. Description: Growth inhibition against Beta lactamase producing bacteria, Proteus vulgaris (IID OX-19)was determined for the compound in the combination with Ampicillin. Type of assay: functional. The method in brief:
as §1

Assay [4] concerns Serratia marcescens. The assay can be described thus: Growth inhibition against Beta lactamase producing bacteria, Serratia marcescens was determined for the compound in the combination with Ampicillin. In kind it is functional. Put shortly: as §1
Assay [5] deals with Proteus mirabilis. Description: Growth inhibition against Beta lactamase producing bacteria, Proteus mirabilis (121K) was determined for the compound in the combination with Ampicillin. Type of assay: functional. The method in brief:
as §1

Assay [6] deals with Escherichia coli. The assay can be described thus: Minimum inhibitory concentration against 30 strains of Escherichia coli. In kind it is functional.
For assay [7], the system named is Staphylococcus aureus. The assay can be described thus: Growth inhibition against Beta lactamase producing bacteria, Staphylococcus aureus (S-54K) was determined for the compound in the combination with Ampicillin. In kind it is functional. Put shortly: as §1
Assay [8] relates to Escherichia coli. Description: Growth inhibition against Beta lactamase producing bacteria, Escherichia coli (TH-13) was determined for the compound in the combination with Ampicillin. In kind it is functional. The method in brief:
as §1

Assay [9] relates to Staphylococcus aureus. The assay can be described thus: Minimum inhibitory concentration of Ampicillin required for growth inhibition of Beta lactamase producing bacteria Staphylococcus aureus (S-54K). In kind it is functional. The method in brief:
(§2)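 The inoculum was 10⁷ cfu/mL, incubated at 37 °C for 20 h. The MIC was the lowest concentration that left the medium free of turbidity.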

Assay [10] deals with Escherichia coli. Description: Minimum inhibitory concentration of Ampicillin required for growth inhibition of Beta lactamase producing bacteria Clinically isolated Escherichia coli (TH-397). Type of assay: functional. Put shortly:
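Broth microdilution in Mueller Hinton broth. Ampicillin was tested with the triazole fixed at 10 µg/mL against a β-lactamase-producing clinical isolate, with an inoculum of 10⁷ cfu/mL. Plates were incubated at 37 °C for 20 h. The MIC was the lowest concentration that left the medium free of turbidity.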

Assay [11] concerns Serratia marcescens. The assay can be described thus: Minimum inhibitory concentration of Ampicillin required for growth inhibition of Beta lactamase producing bacteria Serratia marcescens. In kind it is functional. The method in brief:
(§3)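 Micro broth dilution MIC of ampicillin tested on its own. β-Lactamase-producing bacteria were grown in Mueller Hinton broth and inoculated at 10⁷ cfu/mL into medium containing ampicillin.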

Assay [12] relates to Staphylococcus aureus. Description: Minimum inhibitory concentration of Ampicillin required for growth inhibition of Beta lactamase producing bacteria Staphylococcus aureus (ATCC90124). Type of assay: functional. Put shortly:
as §2

Assay [13] relates to Escherichia coli. Description: Minimum inhibitory concentration of Ampicillin required for growth inhibition of Beta lactamase producing bacteria Clinically isolated Escherichia coli (TH-13). In kind it is functional. The method in brief:
as §2

For assay [14], the system named is Proteus mirabilis. The assay can be described thus: Minimum inhibitory concentration of Ampicillin required for growth inhibition of Beta lactamase producing bacteria Proteus mirabilis (121K). Type of assay: functional. The method in brief: as §3
Assay [15] has as its system Proteus vulgaris. Description: Minimum inhibitory concentration of Ampicillin required for growth inhibition of Beta lactamase producing bacteria Proteus vulgaris (IID OX-19). Type of assay: functional. Put shortly: as §3
A short description of assay [16]: Inhibitory activity against cephalosporinase from Proteus morganii TH-64 using cephalothin (40 uM) as a substrate; […]. Further details: species or system Morganella morganii; call rule not given here. Put shortly:
(§4)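 Isolated β-lactamase (cephalosporinase) was inhibited in a microiodometric assay. Substrate concentration was 40 μM, and the 50% inhibitory concentration (M) was determined.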

Assay [17] can be described thus: Inhibitory activity against cephalosporinase from Proteus vulgaris TH-147 using cephalexin (40 uM) as a substrate. The method in brief:
as §4

Another assay addresses Beta-lactamase OXA-1 (Escherichia coli, UniProt P13661). Description: Inhibitory activity against Beta-lactamase type OXA1 (penicillinase) from Escherichia coli OXA1 using ampicillin (40 uM) as a substrate. The method in brief: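 Isolated β-lactamase tested by microiodometric assay, measuring substrate hydrolysis. Ampicillin substrate at 40 μM. Value reported as the 50% inhibitory concentration.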

Assay [18] can be described thus: Inhibitory activity against cephalosporinase from Proteus morganii TH-64 using cephalothin (40 uM) as a substrate. Further details: species or system Morganella morganii. The method in brief: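 Isolated β-lactamases were tested by the microiodometric assay, with each line's substrate at 40 μM.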

pIC50: −log10 of the molar value. In brackets after ≈: the same amount, converted by molar mass.

Chain of Beta-lactamase OXA-1 (P13661 whole entry): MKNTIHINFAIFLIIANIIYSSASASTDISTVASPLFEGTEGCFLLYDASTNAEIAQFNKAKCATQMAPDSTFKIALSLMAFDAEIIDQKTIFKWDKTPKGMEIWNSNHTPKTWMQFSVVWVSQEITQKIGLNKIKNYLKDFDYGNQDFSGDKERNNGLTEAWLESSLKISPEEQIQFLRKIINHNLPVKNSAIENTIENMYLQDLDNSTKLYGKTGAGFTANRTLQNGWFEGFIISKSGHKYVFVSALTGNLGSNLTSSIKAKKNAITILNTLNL

As usually defined, the MIC is the lowest concentration that inhibits growth of the organism. One may read the MIC50 as the lowest concentration that inhibits either 50% of growth or 50% of the strains tested, depending on the study. The low end stands for higher susceptibility, the high end for lower susceptibility. Turning to `CC1(C)S[C@@H]2[C@H](NC(=O)[C@H](N)c3ccccc3)C(=O)N2[C@H]1C(=O)O.CC1(C)[C@H](C(=O)O)N2C(=O)C[C@H]2S1(=O)=O`, the MIC with Escherichia coli [1] was determined as 0.78 µg/mL; in the assay on Staphylococcus aureus [2] it was 0.2 µg/mL; in the assay with Proteus vulgaris [3] it was 1.56 µg/mL; in the assay with Serratia marcescens [4], 3.13 µg/mL; with Proteus mirabilis [5], 6.25 µg/mL; in the assay with Staphylococcus aureus [7], 0.2 µg/mL. For the same compound, in the assay with Escherichia coli [8], the MIC was found to be 6.25 µg/mL. In the assay with Escherichia coli [6], this compound returned an MIC50 of 12.5 µg/mL. This compound displayed an MIC70 in the assay on Escherichia coli [6] of 100 µg/mL.
Turning to `CC1(C)S[C@@H]2[C@H](NC(=O)C(N)c3ccccc3)C(=O)N2[C@H]1C(=O)O.COC(=O)c1cnnn1C[C@@]1(C)[C@H](C(=O)[O-])C2C(=O)CC2S1(=O)=O.[Na+]` (stereo not given in full), the MIC is 6.25 µg/mL in the assay with Escherichia coli [1]; 0.2 µg/mL in the assay with Staphylococcus aureus [2]; 0.39 µg/mL in the assay on Proteus vulgaris [3]; 25 µg/mL in the assay with Serratia marcescens [4]; 0.78 µg/mL with Proteus mirabilis [5]; 0.2 µg/mL in the assay with Staphylococcus aureus [7]. The MIC with Escherichia coli [8] came to 6.25 µg/mL.
As to `CC1(C)[C@H](C(=O)O)N2C(=O)C[C@H]2S1(=O)=O.CCN1CCN(C(=O)N[C@@H](C(=O)N[C@@H]2C(=O)N3[C@@H]2SC(C)(C)[C@@H]3C(=O)O)c2ccccc2)C(=O)C1=O`, in the assay on Escherichia coli [6], the MIC50 came to 12.5 µg/mL and the MIC70 is 25 µg/mL.
As to `CC1(C)S[C@@H]2[C@H](NC(=O)C(N)c3ccccc3)C(=O)N2[C@H]1C(=O)O.C[C@]1(Cn2cc([Si](C)(C)C)nn2)[C@H](C(=O)[O-])C2C(=O)CC2S1(=O)=O.[Na+]` (stereo not given in full), the minimum inhibitory concentration (MIC) in the assay with Escherichia coli [1] is 50 µg/mL; in the assay on Staphylococcus aureus [2], 0.39 µg/mL; in the assay on Proteus vulgaris [3], 1.56 µg/mL; in the assay on Serratia marcescens [4] it was 100 µg/mL; in the assay on Proteus mirabilis [5], 25 µg/mL; in the assay on Staphylococcus aureus [7], 0.78 µg/mL. Moreover, in the assay with Escherichia coli [8], the MIC was determined as 100 µg/mL.
For `CC1(C)S[C@@H]2[C@H](/N=C/N3CCCCCC3)C(=O)N2[C@H]1C(=O)O.CC1(C)[C@H](C(=O)O)N2C(=O)C[C@H]2S1(=O)=O`, in the assay with Escherichia coli [6], the MIC50 came to 0.1 µg/mL and the MIC70 came to 0.39 µg/mL.
Regarding `CC1(C)S[C@@H]2[C@H](NC(=O)C(N)c3ccccc3)C(=O)N2[C@H]1C(=O)O.COC(=O)c1cn(C[C@@]2(C)[C@H](C(=O)[O-])C3C(=O)CC3S2(=O)=O)nn1.[Na+]` (stereo not given in full), the MIC in the assay with Escherichia coli [1] was found to be 3.13 µg/mL; in the assay with Staphylococcus aureus [2], 0.2 µg/mL; in the assay on Proteus vulgaris [3], 0.39 µg/mL; with Serratia marcescens [4], 12.5 µg/mL; in the assay with Proteus mirabilis [5] it was 0.78 µg/mL; with Staphylococcus aureus [7] it was 0.2 µg/mL. The MIC in the assay with Escherichia coli [8] amounted to 3.13 µg/mL.
In the assay on Escherichia coli [6], `CC1(C)S[C@@H]2[C@H](/N=C/N3CCCCCC3)C(=O)N2[C@H]1C(=O)O` [AMDINOCILLIN] returned an MIC50 of 3.13 µg/mL (≈ 9.62 µM) and an MIC70 of 12.5 µg/mL (≈ 38.4 µM).
Take `CC1(C)S[C@@H]2[C@H](NC(=O)[C@H](N)c3ccccc3)C(=O)N2[C@H]1C(=O)O` [AMPICILLIN]: the MIC in the assay with Staphylococcus aureus [9] is 25 µg/mL (≈ 71.5 µM); in the assay on Escherichia coli [10], 400 µg/mL (≈ 1140 µM); with Serratia marcescens [11], 400 µg/mL (≈ 1140 µM); against Staphylococcus aureus [12] it was 25 µg/mL (≈ 71.5 µM); in the assay with Escherichia coli [13] it was 200 µg/mL (≈ 572 µM); against Proteus mirabilis [14], more than 400 µg/mL. The compound also displayed an MIC with Proteus vulgaris [15] of 200 µg/mL (≈ 572 µM). Besides, the MIC50 in the assay with Escherichia coli [6] stood at 400 µg/mL (≈ 1140 µM). The compound also came in with an MIC70 in the assay on Escherichia coli [6] of more than 400 µg/mL.
As to `CC1=C(C(=O)O)N2C(=O)[C@@H](NC(=O)[C@H](N)c3ccccc3)[C@H]2SC1` [CEPHALEXIN ANHYDROUS], in the assay with Escherichia coli [6], the MIC50 came out at 25 µg/mL (≈ 72 µM) and the MIC70 was found to be 100 µg/mL (≈ 288 µM).
A word on the pIC50: it is the negative decadic logarithm of the IC50, by convention in mol/L. Read a low pIC50 as a large IC50. For `O=C(O)[C@H]1/C(=C/CO)O[C@@H]2CC(=O)N21` [CLAVULANIC ACID], the IC50 entry in [16] is recorded as “Not Active”. Moreover, the pIC50 in [17] was 6.80; at Beta-lactamase OXA-1, 5.49.
In the assay with Escherichia coli [6], `CCN1CCN(C(=O)N[C@@H](C(=O)N[C@@H]2C(=O)N3[C@@H]2SC(C)(C)[C@@H]3C(=O)O)c2ccccc2)C(=O)C1=O` [PIPERACILLIN] came in with an MIC50 of 50 µg/mL (≈ 96.6 µM) and an MIC70 of 200 µg/mL (≈ 386 µM).
Consider `CC1(C)[C@H](C(=O)O)N2C(=O)C[C@H]2S1(=O)=O` [SULBACTAM], for which the pIC50 in assay [18] was 6.00; in assay [17] it was 6.10; on Beta-lactamase OXA-1 it was 4.66.
